These results are taken from ChEMBL document CHEMBL5260843 (J Med Chem, 2019).

In data set [1] the target is DCN1-like protein 1/NEDD8-conjugating enzyme Ubc12 (Homo sapiens, UniProt Q96GG9). Briefly: Inhibition of GST-tagged DCN1 PONY domain (unknown origin)/human N-terminal acetylated UBC12 (1 to 12 residues) protein-protein interaction incubated for 1 hr by HTRF analysis. Type of data set: protein assay. In general terms: TR-FRET usually uses a lanthanide donor and a delayed reading to cut background.
Chain of DCN1-like protein 1/NEDD8-conjugating enzyme Ubc12 (Q96GG9 whole entry, the tested form may be a part): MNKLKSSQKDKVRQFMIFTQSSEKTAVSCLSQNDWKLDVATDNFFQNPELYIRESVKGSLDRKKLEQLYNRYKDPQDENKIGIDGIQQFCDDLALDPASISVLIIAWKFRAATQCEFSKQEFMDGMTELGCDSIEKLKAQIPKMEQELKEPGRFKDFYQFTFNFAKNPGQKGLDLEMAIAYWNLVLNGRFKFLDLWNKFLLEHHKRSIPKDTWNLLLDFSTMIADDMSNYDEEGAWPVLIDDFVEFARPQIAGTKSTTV
Chain of DCN1-like protein 1/NEDD8-conjugating enzyme Ubc12 (P61081 whole entry, further chain, the tested form may be a part): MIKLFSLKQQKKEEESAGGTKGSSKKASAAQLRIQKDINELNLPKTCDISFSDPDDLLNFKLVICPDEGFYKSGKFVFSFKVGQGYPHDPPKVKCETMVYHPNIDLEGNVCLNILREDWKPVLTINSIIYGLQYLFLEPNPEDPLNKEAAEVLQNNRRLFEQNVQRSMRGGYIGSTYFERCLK

The subject of data set [2] is MGC-803. Put plainly: Induction of p27 accumulation in human MGC-803 cells incubated for 24 hrs by Western blot analysis. As to conditions: dose 1-10 µM. Type of data set: functional, cell-based. The method in brief:
(§1)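 Cells in 6-well plates were exposed to compound for 24 h. MGC-803 were grown in DMEM and KYSE70 in RPMI 1640, both with 10% FBS at 37 °C and 5% CO2. Lysates were made in RIPA with protease inhibitors and quantified by BCA. 30 μg protein was run on 8% SDS-PAGE and blotted to nitrocellulose. Primary antibodies were applied overnight at 4 °C, then HRP secondaries, with ECL and film detection. GAPDH was the loading control. Run three times.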
On the technique in general: Immunoblotting shows a protein as a band on a membrane.

The nature of data set [3]: Metabolic stability in dog liver microsomes assessed as intrinsic clearance. Type of data set: ADME, Canis lupus familiaris, Microsome. As to conditions: read-out: CLH. (In general: Liver microsomes are vesicles of endoplasmic reticulum, rich in cytochrome P450 enzymes.)
A further data set deals with Cullin-4A (Homo sapiens) (UniProt Q13619). Briefly: Inhibition of cullin4A neddylation in UBC/DCN1 overactivated human MGC-803 cells at 0.3 to 10 uM incubated for 24 hrs by Western blot analysis. Type of data set: cell-based. The note with it: dose 0.3-10 µM. The method in brief: as §1
Chain of Cullin-4A (Homo sapiens) (Q13619 whole entry): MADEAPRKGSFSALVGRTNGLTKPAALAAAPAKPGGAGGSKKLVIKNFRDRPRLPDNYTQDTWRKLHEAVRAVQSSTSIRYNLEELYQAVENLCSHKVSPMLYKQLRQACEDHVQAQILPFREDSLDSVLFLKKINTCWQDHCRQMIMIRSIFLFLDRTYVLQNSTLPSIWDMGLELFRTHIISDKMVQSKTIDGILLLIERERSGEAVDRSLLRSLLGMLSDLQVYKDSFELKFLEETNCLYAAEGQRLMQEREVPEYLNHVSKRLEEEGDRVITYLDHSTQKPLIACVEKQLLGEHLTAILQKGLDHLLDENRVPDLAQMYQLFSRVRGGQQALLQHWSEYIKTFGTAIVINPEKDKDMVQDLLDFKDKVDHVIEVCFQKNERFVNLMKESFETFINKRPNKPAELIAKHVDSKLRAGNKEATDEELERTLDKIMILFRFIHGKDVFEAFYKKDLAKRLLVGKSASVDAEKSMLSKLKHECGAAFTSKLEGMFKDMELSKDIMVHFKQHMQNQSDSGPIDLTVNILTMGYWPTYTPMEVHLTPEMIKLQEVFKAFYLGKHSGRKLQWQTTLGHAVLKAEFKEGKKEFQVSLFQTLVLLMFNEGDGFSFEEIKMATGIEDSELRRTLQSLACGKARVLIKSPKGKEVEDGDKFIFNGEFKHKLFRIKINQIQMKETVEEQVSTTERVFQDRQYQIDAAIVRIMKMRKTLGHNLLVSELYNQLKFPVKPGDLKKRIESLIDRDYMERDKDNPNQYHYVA
The test system of data set [4] is KYSE-70 cell line. Put plainly: Inhibition of cullin2 neddylation in human KYSE-70 cells at 0.3 to 10 uM incubated for 24 hrs by Western blot analysis. Type of data set: cell-based. The note with it: dose 0.3-10 µM. The method in brief: as §1
Data set [5] has as its target Cyclin-dependent kinase 1/cyclin B (Homo sapiens) (UniProt P06493+P14635+Q8WWL7+O95067). Briefly: Inhibition of C-terminal His6 tagged human full length CDK1/N-terminal GST-tagged human full length Cyclin B expressed in baculovirus infected Sf21 cells using 5-FAM-QSPKKG-CONH2 as substrate at 10 uM incubated for 60 mins in presence of ATP relative to control. The method in brief: (§2)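 CDK/cyclin complexes were assayed with 3 μM 5-FAM peptide substrate. ATP was 20 μM for CDK1, 30 μM for CDK2, 280 μM for CDK4, 800 μM for CDK6 and 10 μM for CDK9. Buffer was 50 mM HEPES pH 7.5, 0.0015% Brij-35, 10 mM MgCl2 and 2 mM DTT. Reactions ran 60 min at 28 °C and were stopped with EDTA. Caliper conversion values were converted to % inhibition.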

Data set [6] relates to MGC-803. Put plainly: Induction of ROS generation in human MGC-803 cells at 1 uM incubated for 24 hrs by DCFH-DA staining based flow cytometry analysis (reference value: 2.2%). It is filed as functional.
Data set [7] can be described thus: Metabolic stability in rat liver microsomes assessed as half life. It is filed as ADME, Microsome.
The test system of data set [8] is MGC-803. Put plainly: Inhibition of cullin3 neddylation in UBC/DCN1 overactivated human MGC-803 cells at 3 uM incubated for 24 hrs by Western blot analysis. It is filed as cell-based. The method in brief:
as §1

The nature of data set [9]: Metabolic stability in human liver microsomes assessed as half life. Type of data set: ADME, Microsome.
Data set [10] can be described thus: Metabolic stability in rat liver microsomes assessed as intrinsic clearance. It is filed as ADME, Microsome. As to conditions: read-out: CLH.
The test system of a further data set is KYSE-70. Put plainly: Induction of p27 accumulation in human KYSE-70 cells incubated for 24 hrs by Western blot analysis. As to conditions: dose 0.3-10 µM. Type of data set: functional, cell-based. The method in brief: as §1
Data set [11] deals with Epidermal growth factor receptor (Homo sapiens), P00533 [L858R]. Put plainly: Inhibition of human EGFR L858R mutant (669 to 1210 residues) expressed in Sf21 insect cells using 5-FAM-EEPLYWSFPAKKK-CONH2 as substrate at 10 uM incubated for 30 mins relative to control.
Chain of Epidermal growth factor receptor (Homo sapiens), P00533 [L858R] (P00533 whole entry L858R, the tested form may be a part): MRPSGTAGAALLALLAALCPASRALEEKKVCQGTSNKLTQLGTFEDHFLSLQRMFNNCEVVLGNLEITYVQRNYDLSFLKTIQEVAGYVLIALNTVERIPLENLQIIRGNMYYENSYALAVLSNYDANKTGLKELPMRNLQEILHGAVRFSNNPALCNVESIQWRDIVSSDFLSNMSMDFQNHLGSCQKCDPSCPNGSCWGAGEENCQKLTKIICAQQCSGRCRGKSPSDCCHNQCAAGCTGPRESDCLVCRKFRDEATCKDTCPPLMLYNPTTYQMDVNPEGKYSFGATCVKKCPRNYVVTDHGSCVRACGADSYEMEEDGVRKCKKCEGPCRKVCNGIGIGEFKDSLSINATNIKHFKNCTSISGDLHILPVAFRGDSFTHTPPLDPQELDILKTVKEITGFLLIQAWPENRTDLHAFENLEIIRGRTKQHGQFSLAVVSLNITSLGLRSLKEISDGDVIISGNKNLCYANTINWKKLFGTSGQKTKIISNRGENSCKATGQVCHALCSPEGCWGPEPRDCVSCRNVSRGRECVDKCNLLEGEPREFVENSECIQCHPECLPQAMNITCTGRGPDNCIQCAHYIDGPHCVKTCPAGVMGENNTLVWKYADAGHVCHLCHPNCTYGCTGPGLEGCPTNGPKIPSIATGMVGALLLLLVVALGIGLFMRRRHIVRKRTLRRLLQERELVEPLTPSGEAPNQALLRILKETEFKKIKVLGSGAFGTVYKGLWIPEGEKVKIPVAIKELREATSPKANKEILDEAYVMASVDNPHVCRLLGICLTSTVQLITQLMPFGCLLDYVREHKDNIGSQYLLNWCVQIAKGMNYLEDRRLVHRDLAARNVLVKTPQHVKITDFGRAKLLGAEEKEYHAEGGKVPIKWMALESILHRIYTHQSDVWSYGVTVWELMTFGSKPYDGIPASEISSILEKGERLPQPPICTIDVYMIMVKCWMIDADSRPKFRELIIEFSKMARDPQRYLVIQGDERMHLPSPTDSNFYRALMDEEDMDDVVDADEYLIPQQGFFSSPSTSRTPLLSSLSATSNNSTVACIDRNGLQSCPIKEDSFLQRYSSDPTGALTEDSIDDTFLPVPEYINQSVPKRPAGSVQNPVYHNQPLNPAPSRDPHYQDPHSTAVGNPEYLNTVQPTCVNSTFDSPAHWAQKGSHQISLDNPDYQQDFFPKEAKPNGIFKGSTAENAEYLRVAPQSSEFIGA
The target of data set [12] is CDK6/cyclin D3 (Homo sapiens) (UniProt P30281+Q00534). Briefly: Inhibition of full length human CDK6/N-terminal GST fused human cyclinD3 expressed in baculovirus expression system using 5-FAMIPTSPITTTYFFFKKK-COOH as substrate at 10 uM incubated for 60 mins in presence of ATP relative to control. The method in brief:
as §2

Data set [13] deals with MGC-803. Briefly: Induction of p21 accumulation in human MGC-803 cells incubated for 24 hrs by Western blot analysis. The note with it: dose 1-10 µM. Type of data set: functional, cell-based. The method in brief: as §1
In data set [14] the target is T1, Cullin-5 (Homo sapiens) (UniProt Q93034).
T1 sequence (whole entry): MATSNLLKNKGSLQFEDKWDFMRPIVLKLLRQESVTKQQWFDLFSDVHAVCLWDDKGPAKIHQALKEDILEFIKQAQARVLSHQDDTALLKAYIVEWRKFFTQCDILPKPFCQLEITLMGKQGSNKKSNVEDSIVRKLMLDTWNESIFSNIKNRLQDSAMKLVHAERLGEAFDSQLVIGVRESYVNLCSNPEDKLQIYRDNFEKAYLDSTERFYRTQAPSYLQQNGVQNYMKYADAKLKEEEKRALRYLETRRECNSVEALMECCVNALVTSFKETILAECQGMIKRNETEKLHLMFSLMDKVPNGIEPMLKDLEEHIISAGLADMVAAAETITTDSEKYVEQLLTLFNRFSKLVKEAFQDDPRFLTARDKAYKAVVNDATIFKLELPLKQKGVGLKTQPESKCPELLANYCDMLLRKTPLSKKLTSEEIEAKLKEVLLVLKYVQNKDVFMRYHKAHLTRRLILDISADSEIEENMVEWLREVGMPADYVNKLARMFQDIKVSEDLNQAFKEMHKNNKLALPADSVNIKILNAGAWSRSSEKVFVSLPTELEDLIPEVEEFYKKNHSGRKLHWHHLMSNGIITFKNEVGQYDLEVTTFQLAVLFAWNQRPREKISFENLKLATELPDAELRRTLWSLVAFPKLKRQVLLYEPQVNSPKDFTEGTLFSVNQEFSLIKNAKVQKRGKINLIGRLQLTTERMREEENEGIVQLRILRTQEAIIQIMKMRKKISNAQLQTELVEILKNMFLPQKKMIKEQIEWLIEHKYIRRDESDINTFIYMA
Briefly: Inhibition of cullin5 neddylation in human KYSE-70 cells at 0.3 to 10 uM incubated for 24 hrs by Western blot analysis. Type of data set: cell-based. As to conditions: KYSE-70 cell line, dose 0.3-10 µM. The method in brief:
as §1

The next data set addresses Cullin-4B (Homo sapiens) (UniProt Q13620). Put plainly: Inhibition of cullin4B neddylation in UBC/DCN1 overactivated human MGC-803 cells at 0.3 to 10 uM incubated for 24 hrs by Western blot analysis. Type of data set: cell-based. The note with it: dose 0.3-10 µM. The method in brief: as §1
For data set [15], the target named is CDK9/cyclin T1 (Homo sapiens) (UniProt O60563+P50750). Briefly: Inhibition of C-terminal His6 tagged full length recombinant human CDK9/full length human Cyclin T1 expressed in baculovirus infected Sf21 cells using 5-FAM-ACSYSPTSPSYSPTSPSYSPTSPSKK as substrate at 10 uM incubated for 60 mins in presence of ATP relative to control. The method in brief: as §2

Data set [16] deals with KYSE-70 cell line. Briefly: Inhibition of cullin3 neddylation in human KYSE-70 cells incubated for 24 hrs by Western blot analysis. It is filed as cell-based. As to conditions: dose 0.3-10 µM. The method in brief:
as §1

Data set [17] relates to MGC-803. Briefly: Inhibition of cullin2 neddylation in UBC/DCN1 overactivated human MGC-803 cells at 0.3 to 10 uM incubated for 24 hrs by Western blot analysis. It is filed as cell-based. The note with it: dose 0.3-10 µM. The method in brief:
as §1

Data set [18] addresses T1, Cullin-5 (Homo sapiens). Briefly: Inhibition of cullin5 neddylation in UBC/DCN1 overactivated human MGC-803 cells at 0.3 to 10 uM incubated for 24 hrs by Western blot analysis. It is filed as cell-based. As to conditions: dose 0.3-10 µM. The method in brief: as §1

Active and inactive are the calls of the source. The rule behind the calls is not given here.

Chain of Cullin-4B (Homo sapiens) (Q13620 whole entry): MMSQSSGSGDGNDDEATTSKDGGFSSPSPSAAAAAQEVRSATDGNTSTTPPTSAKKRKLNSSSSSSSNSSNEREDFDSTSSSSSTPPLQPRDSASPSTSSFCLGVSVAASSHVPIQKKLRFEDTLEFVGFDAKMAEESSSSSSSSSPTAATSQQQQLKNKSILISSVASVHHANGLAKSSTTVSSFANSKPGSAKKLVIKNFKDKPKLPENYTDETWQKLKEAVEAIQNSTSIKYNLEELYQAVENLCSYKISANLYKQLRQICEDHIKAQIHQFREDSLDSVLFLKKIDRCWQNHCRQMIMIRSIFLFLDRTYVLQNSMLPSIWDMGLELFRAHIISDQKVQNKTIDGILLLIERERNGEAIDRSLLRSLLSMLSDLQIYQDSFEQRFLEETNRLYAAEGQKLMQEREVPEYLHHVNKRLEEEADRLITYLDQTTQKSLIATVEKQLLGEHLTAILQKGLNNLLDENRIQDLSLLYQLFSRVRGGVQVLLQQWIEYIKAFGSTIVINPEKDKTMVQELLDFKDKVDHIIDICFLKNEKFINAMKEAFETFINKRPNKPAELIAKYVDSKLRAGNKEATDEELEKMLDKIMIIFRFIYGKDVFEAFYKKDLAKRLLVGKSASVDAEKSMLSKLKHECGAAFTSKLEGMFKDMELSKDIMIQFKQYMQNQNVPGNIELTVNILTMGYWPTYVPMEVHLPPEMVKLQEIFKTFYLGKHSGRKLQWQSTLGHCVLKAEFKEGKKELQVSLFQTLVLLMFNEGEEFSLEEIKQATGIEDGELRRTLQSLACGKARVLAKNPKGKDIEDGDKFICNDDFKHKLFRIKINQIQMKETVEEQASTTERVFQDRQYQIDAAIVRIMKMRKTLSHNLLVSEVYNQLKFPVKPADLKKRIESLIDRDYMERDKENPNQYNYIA

In general, IC50 refers to the concentration needed to halve the response being measured. In general, inhibition refers to the change of the read-out against control, counted positive when it falls. Usually half-life stands for how long it takes for the measured level to halve. In data set [1], `Cc1cc(Sc2nnnn2CCN(C)C)n2nc(SCc3ccc(Cl)cc3)nc2n1.Cl` showed an IC50 of 11 nM. In addition, the Activity entry with MGC-803 [2] was “Dose-Dependent Effect”; with MGC-803 [6] it was 3.8%; with KYSE-70, “Dose-Dependent Effect”; in the data set with MGC-803 [13], “Dose-Dependent Effect”. Besides, the CLint scaled in [3] is 691 mL/min/kg; in data set [10], 497 mL/min/kg. Further, the inhibition entry at Cullin-4A (Homo sapiens), in the data set on KYSE-70 cell line [4], on Cullin-5 (Homo sapiens) [14], at Cullin-4B (Homo sapiens), in the data set with MGC-803 [17] and at Cullin-5 (Homo sapiens) [18] was “inactive” each time. Moreover, the inhibition in data set [5] was 9.6%; in data set [11], -0.6%; in [12], 21.8%; in data set [15], -8.4%; in the data set with KYSE-70 cell line [16] it was “Dose-Dependent Effect”. In addition, the half-life in [7] and in data set [9] was < 5 min throughout. For the same compound, in the data set with MGC-803 [8], the inhibition entry was “Active”.
